Results on 48 sequences are retold here after the EternaBench riboswitch data.

The series relates to MS2 coat protein. Briefly: apparent Kd, MS2 coat protein; higher = weaker binding; RNA-MaP array; FMN 200 µM where present. The procedure, abridged:
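SNAP-549-labelled MS2 coat protein, doubled from 0.7 or 1.5 nM to 3 µM, was titrated over designs transcribed by stalled E. coli RNA polymerase on Illumina sequencing-chip clusters. Titrations were run without and then with constant ligand in 100 mM Tris-HCl pH 7.5, 80 mM KCl, 4 mM MgCl2, BSA, DTT, yeast tRNA and Tween-20. The apparent Kd is the median of filtered per-cluster fits to green signal normalised to red-channel RNA signal and control-cluster median Fmax.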

[1] abbreviates: designed as: OFF switch for flavin mononucleotide, no ligand.
Setting [2] is: ligand present: flavin mononucleotide, designed as: OFF switch for flavin mononucleotide.
Where [3] appears, read: designed as: ON switch for flavin mononucleotide, no ligand.
[4] abbreviates: ligand present: flavin mononucleotide, designed as: ON switch for flavin mononucleotide.

Consider “UAUAUACAUGAGGAUCACCCAUGUCAGGAUAUUAGAUAUAUAUAUACAUAUAAUUAUUUAAGAAGGGACACUAA”, for which the apparent Kd (as a rule, the concentration giving half-maximal binding under the conditions of the assay) reads like this: under setting [1], 43.8 nM; under setting [2], 46 nM. On to “UAUUAGUAAGGAUAUCUCGUCAUGGACGUGAGUCCAUGACGAGAGAAGGUACAUGAGGAUCACCCAUGUCUAUU”, for which the “apparent Kd” value is, setting by setting: under setting [1], 18.1 nM; under setting [2], 19.4 nM. For “AUCAGCUCGUCAGGAUAUACGUCACUGCGUCAGGAGUGUGGUAAGAUCACAUGAGGAUCACCCAUGUAGAAGGGACGAGCUGAU”, in that order: 16.6 nM and 298 nM. The matching figures for “UUGAGGUAGGAGAAGGACAGAGGCGGAAACACAAACAUGAGGAUCACCCAUGUAGGAUAUCCUAACUAACGAGGAUACCUCAAG”: 6.49 nM and 7.53 nM.

On to “CAAGGCUUCACAGGAUAUAUUGAUGACAUGAGGAUCACCCAUGUACCGGCAGUAGAAGGGUGAACGCUCGUGGCCACGUGCGUG”, for which the “apparent Kd” value is, setting by setting: under setting [3], 130 nM; under setting [4], 35.6 nM. Consider “AUGGAACAUGAGGAUCACCCAUGUGAGGAUAUGUGAGAAGGAUUUGAGAUGGAGAGGGACAGAAGGCACUAGGA”, for which the “apparent Kd” value reads like this: under setting [1], 54.4 nM; under setting [2], 37.9 nM. As to “UAACAAAUUGUCAGGAUAUCAGUCCCGGCCCAGAUUGAGAAGGGACAUGAGGAUCACCCAUGUAUGAUUCUCAG”, the “apparent Kd” value under setting [2] worked out at 114 nM. As to “GCGGUACAUGAGGAUCACCCAUGUCAGGAUAUCCGCUGUUUGUUGAUUGGCAGGCGGUGGAGAAGGGACUUCGC”, the “apparent Kd” value by setting is: under setting [1], 35.2 nM; under setting [2], 33.4 nM. “GGGCAUAUUACAUGAGGAUCACCCAUGUCAGAAAGGGUAAUCAGAAGGUACUAUUAGAGAAAGAGUAAGGAUAUGAUUAUGCCC”: the “apparent Kd” value under setting [3] worked out at 486 nM and the “apparent Kd” value under setting [4] was determined as 40.6 nM. With “GCGUUAGAAACACAUGUAUUACAUGAGGAUCACCCAUGUUACUAGGAUAUGUAUUAGAAUUUACAACAGAAGGAGUAAGAACGC”, the “apparent Kd” value was found to be 10.8 nM under setting [1] and 14.6 nM under setting [2]. Take “CACGAUGAUGUAGGAUAUAUGCUGGAAUACAGCAUAGAAGGACAUGAGGAUCACCCAUGUAAAGUGCCUCCAAAUAACAUCGUG”: the “apparent Kd” value was determined as 18.5 nM under setting [1] and 44.5 nM under setting [2]. For “AAUAACAGAGGAUAUACUGUUUUAUGUGUUUGUUGUUUUGAACAUGAGGAUCACCCAUGUAGAAGGCUGAUUGA”, in that order: 40.2 nM and 41.3 nM. Take “GCCAUCGCAUGAGGAUAUGCUCCCGUUUCGGGAGCAGAAGGCAUGUCGUAAGACAUGAGGAUCACCCAUGUAGUUAAGAUGGCA”: the “apparent Kd” value runs as follows: under setting [3], 855 nM; under setting [4], 59.6 nM. For “AGAUAGUGGUGAGGAUAUCAGAAUAGAAAGAAAUGAGAAGGCACACAUGAGGAUCACCCAUGUGAGUUCUUGAGAUUACAUGGU”, the “apparent Kd” value reads like this: under setting [1], 18.4 nM; under setting [2], 34.2 nM. “UGUUAAUAUCGAGGAUAUGUCUAGACACAUGAGGAUCACCCAUGUAUGUGUAUAGAAGGCGAUAUUAACAGCAUGUUACAUGCG”: the “apparent Kd” value was found to be 37.2 nM under setting [3] and 17.4 nM under setting [4].

In the case of “ACAGGUGCAGGAUAUACAUGAGGAUCACCCAUGUGAUUAGCAGUCCUCGGACUGCAAUGUAGAAGGGCACCUGU”, the “apparent Kd” value runs as follows: under setting [1], 327 nM; under setting [2], 1120 nM. As to “UGGAUGUGGGUUCCACAUGAGGAUCACCCAUGUACCGAUGAGAGAAGGCGCGCUGGUUCCCAGGGCGAGGAUAUCUACAUUCAA”, the “apparent Kd” value runs as follows: under setting [1], 5.63 nM; under setting [2], 14.2 nM. Regarding “AGCAGACGAGGAUAUAGAUUUAGAUACAUGAGGAUCACCCAUGUAUAGAUGUAUUUAGAUUUAGAAGGCGUCUGCU”, the “apparent Kd” value runs as follows: under setting [1], 211 nM; under setting [2], 221 nM. The matching figures for “GGAUGACAAAGUCAUCCUAAACGAACAUGAGGAUCACCCAUGUAGGAUAUGGUACUCAAAGAGUACCAGAAGGACAUGUGCCUU”: 33.7 nM and 200 nM. For “GAGCUAUGAGGAUAUGCAUAUAUACGGUUUCGUGUGGUACUACAUGAGGAUCACCCAUGUAGAAGGCGUGGCAG”, in that order: 17.4 nM and 17.9 nM.

Consider “UUACCUUAUGAGAAGGCGGUCAUGAAACAUGAUCGAGGAUAUCAUGUAAACAUGAGGAUCACCCAUGUAUGGGUAUUAUGGUAA”, for which the “apparent Kd” value is 395 nM under setting [3] and 53.7 nM under setting [4]. “CCAUACCGAGGAUAUACAUGAGGAUCACCCAUGUCAAAACCACGUGUACGGCGGUCUUGUAGAAGGCGGAAAUA”: the “apparent Kd” value came to 11 nM under setting [1] and 16 nM under setting [2]. Take “GCAUUGAUAACAGGAUAUAUGAAUCCUACAUGAGGAUCACCCAUGUAGGUGAUCAGCCGCGAUUAGUAGAAGGGUUAUCAAUGC”: the “apparent Kd” value is, setting by setting: under setting [3], 11.4 nM; under setting [4], 6.43 nM. For the sequence “AAUAAACAUGAGGAUCACCCAUGUAAAUGGGUACAAGGAUAUGCGAAAAGAAACAAAGAAGCAGAAGGUGUAAAGA”, the “apparent Kd” value is 836 nM under setting [3] and 1040 nM under setting [4]. As for “GUUAAACAUGAGGAUCACCCAUGUAAGGAUAUGCUGCGGUCGCGAUGACGUGACUGCAGCAGAAGGUACAAAUG”, the “apparent Kd” value was found to be 86.8 nM under setting [1] and 96.5 nM under setting [2]. “GGCGAUCAGGCUAACAUGAGGAUCACCCAUGUGGACUCAUGGUAGGAUAUGCUGUACUUUGUACAGCAGAAGGGCCGGAGAGCC”: the “apparent Kd” value was determined as 46.1 nM under setting [3] and 187 nM under setting [4]. On to “UUGAAGAACUAAGGAUAUUGAAUACAUAUGUUUAACAUGAGGAUCACCCAUGUGGGUUGCGGUAUCGAGAAGGUAGAUUACUAG”, for which the “apparent Kd” value is 115 nM under setting [3] and 104 nM under setting [4]. For “AAGAGCGAUUCUCCCUUCCUACAUGAGGAUCACCCAUGUACGAGAAGGCGCCGUGUAUACAACGGUGAGGAUAUCGUACGUUAC”, the “apparent Kd” value by setting is: under setting [1], 5.46 nM; under setting [2], 10.7 nM.

For the sequence “AUCAGCUCGUCAGGAUAUAUGUCACUGCUUCGGCAGUGUGGUAAGAUCACAUGAGGAUCACCCAUGUAGAAGGGACGAGCUGAU”, the “apparent Kd” value was found to be 29.7 nM under setting [1] and 78 nM under setting [2].

As for “GCUAGGAGUGUGAGGAUAUGCUGUACCUUGGUACAGCAGAAGGCACAUGAGGAUCACCCAUGUGAAGACCUAGC”, the “apparent Kd” value is 25.9 nM under setting [1] and 151 nM under setting [2]. For “UUUGUCUGUGUGAGGAUAUACUUGUUUGGGUUUUUGUAGAAGGCACAUGAGGAUCACCCAUGUAUUUUGUUGUG”, in that order: 58.3 nM and 75.5 nM. Take “GACACUAUGUUUGUCAGAUAGAGAGAGGAUAUGGGUCAUGAGACAUGAGGAUCACCCAUGUUUAAUCAGAAGGCUCGAGUACGA”: the “apparent Kd” value by setting is: under setting [3], 30.7 nM; under setting [4], 15.6 nM.

With “AAUUAAGAUCAAGGAUAUCACGUCGAAUAGACGUGAGAAGGUGAUCCAUACAUGAGGAUCACCCAUGUAUAACAUGAAUUAAUU”, the “apparent Kd” value by setting is: under setting [3], 923 nM; under setting [4], 170 nM. On to “AGUCCAGAAGGAUAUACAUAGGUGAUAAAAAAAAAAAAACUACAUGAGGAUCACCCAUGUAGAAGGUCUGGACA”, for which the “apparent Kd” value was 61.9 nM under setting [1] and 40 nM under setting [2].

For the sequence “UUAAAUCAUGUAGGAUAUGCAUGGCGAAGCUACGCAGAAGGACAUGAGGAUCACCCAUGUUCGAGCGUCUGAGUACAGAUGCAA”, the “apparent Kd” value was 19.1 nM under setting [1] and 59.8 nM under setting [2].

Turning to “AAUAUGUUGCAGAAGGUUAUUUUUAUAACGAUCCAUGUGACAUGAGGAUCACCCAUGUAAUUGAUGAAGGAUAUGCAAUAUAUU”, the “apparent Kd” value is, setting by setting: under setting [1], 6.72 nM; under setting [2], 6.45 nM. The matching figures for “ACCUUACAUGAGGAUCACCCAUGUUAGGAUAUCUCGCCUGCACAAACACAGCGCAGGCAGAGAAGGGACGCGGG”: 28.2 nM and 35 nM.

Take “GUGUAUAGCCUCGAGGAUAUCCUGUAAUGCACAUGAGGAUCACCCAUGUAUGAGCGAGUUUUUUGGGAGAAGGCGAGUUAUCGGU”: the “apparent Kd” value under setting [3] worked out at 26.6 nM and the “apparent Kd” value under setting [4] came out at 16.9 nM. As for “UAAUGUUAGCGAGGAUAUCGUUUAUUGAAGUUACGAGAAGGCGCUCUUCUUACAUGAGGAUCACCCAUGUCUGUUUUGCAUGAU”, the “apparent Kd” value under setting [4] came to 51.9 nM. “CAUACGUCAGGAUAUCUGAUGUCUAACUUCGGUUAGACAUCAGAGAAGGGACAUGAGGAUCACCCAUGUAUGAA”: the “apparent Kd” value runs as follows: under setting [1], 118 nM; under setting [2], 130 nM. On to “CCGACGAAAGUCGAACGAUGUAGCAGAAGGACAUGAGGAUCACCCAUGUCAGCUGUAACAGCCAUGUAGGAUAUGCUACAUCGC”, for which the “apparent Kd” value reads like this: under setting [1], 4.16 nM; under setting [2], 5.51 nM. The matching figures for “UACGCACAGAAGUACUCCGGGUCCAGAAGGGACAUGAGGAUCACCCAUGUACCGUUGAUUGCUUGUCAGGAUAUGGACCCGGCC”: 6.82 nM and 26.3 nM. For “CCGCUGUGAGGAUAUUAGUAGUAGUCAGAAUAGACUAUUACUGAGAAGGCACAUGAGGAUCACCCAUGUUGCGG”, in that order: 30.8 nM and 39 nM. For “GCGCCAUCGUGAGAUGGCGUAUAUACAUGAGGAUCACCCAUGUAGGAUAUCGAUUGCUUUGCAGUCGAGAAGGGCAUGUAAUUU”, in that order: 33.5 nM and 43.9 nM.

Regarding “GCUGACGAUGUAGGAUAUCAGUAUAAUAAAUACUGAGAAGGACAUGAGGAUCACCCAUGUAACUCACGUCAGCAGAGGAAACUC”, the “apparent Kd” value under setting [1] worked out at 17.6 nM and the “apparent Kd” value under setting [2] was found to be 20.4 nM.

As for “CGGCGCUGUUGAGAGGAUAUGCGGUGAUGGACAUGAGGAUCACCCAUGUUAGCGAUAGCAUUACGGUAGAAGGCUCUACAGCUGU”, the “apparent Kd” value stood at 28.1 nM under setting [3] and 16.7 nM under setting [4]. Regarding “GGUGUGUUAGGAUAUCGCGGCGGCGGCGUUUGUUGUUGUUGUGAGAAGGGACAUGAGGAUCACCCAUGUGCGCC”, the “apparent Kd” value by setting is: under setting [1], 24.4 nM; under setting [2], 27.2 nM. Consider “CCGAUGUUAGGAUAUACUGCCCGUGGGAUAAACGCCGGGUAGUAGAAGGAACAUGAGGAUCACCCAUGUGACAC”, for which the “apparent Kd” value by setting is: under setting [1], 39.6 nM; under setting [2], 220 nM.
